Data on one compound can be found in publication PMC6977399 (Clinical Pharmacology and Therapeutics, 2019).

One data set addresses T1, human OAT3 (Homo sapiens, UniProt Q8TCC7).
T1 sequence (Q8TCC7 1-542): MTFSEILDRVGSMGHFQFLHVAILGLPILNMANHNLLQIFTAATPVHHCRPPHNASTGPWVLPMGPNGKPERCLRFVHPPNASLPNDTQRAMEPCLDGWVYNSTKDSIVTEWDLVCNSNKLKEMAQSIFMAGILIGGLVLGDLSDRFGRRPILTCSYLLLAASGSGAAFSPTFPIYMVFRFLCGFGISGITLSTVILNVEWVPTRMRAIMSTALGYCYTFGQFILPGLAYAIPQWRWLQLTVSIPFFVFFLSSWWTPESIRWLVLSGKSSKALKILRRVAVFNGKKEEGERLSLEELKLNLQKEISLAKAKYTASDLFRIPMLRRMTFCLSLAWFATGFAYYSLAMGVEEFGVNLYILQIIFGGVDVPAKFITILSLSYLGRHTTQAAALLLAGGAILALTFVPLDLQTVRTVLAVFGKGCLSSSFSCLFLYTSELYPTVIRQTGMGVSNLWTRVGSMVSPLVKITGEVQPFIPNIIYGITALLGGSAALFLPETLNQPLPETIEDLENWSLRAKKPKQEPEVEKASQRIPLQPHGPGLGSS
The experiment in a line: Inhibition of OAT3-mediated estrone-3-sulfate uptake in HEK293 cells. It counts as in vitro ADME. Summed up:
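HEK293 cells stably expressing human OAT3, with mock-transfected HEK293 as control cells. Uptake was run at 37°C in HK buffer (pH 7.4) with 1 μM ³H-estrone-3-sulfate plus test compound or DMSO vehicle. Cells were washed twice, lysed in 0.1 M NaOH, and counted by liquid scintillation. Transporter-specific uptake was taken as uptake in transfected cells minus uptake in control cells.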

Another data set concerns the target CYP2C19 (Homo sapiens, UniProt P33261). The experiment in a line: CYP inhibition in human liver microsomes. The data set is classed as in vitro ADME. To be noted: up to 15 μM. Summed up: (§1)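 Reversible inhibition: test compound pre-incubated 10 min at 37°C with pooled human liver microsomes plus an isoform-selective probe substrate. Reaction started with NADPH (1.3 mM), then quenched with 3% formic acid in acetonitrile containing internal standard. CYP-specific metabolite formation measured by LC-MS/MS. Activity expressed as % control = (peak area ratio with compound / without compound) × 100.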
(Liver microsomes are vesicles of endoplasmic reticulum, rich in cytochrome P450 enzymes.)

For another data set, the target named is T2, OATP1B1 (Homo sapiens, UniProt Q9Y6L6).
T2 sequence (Q9Y6L6 1-691): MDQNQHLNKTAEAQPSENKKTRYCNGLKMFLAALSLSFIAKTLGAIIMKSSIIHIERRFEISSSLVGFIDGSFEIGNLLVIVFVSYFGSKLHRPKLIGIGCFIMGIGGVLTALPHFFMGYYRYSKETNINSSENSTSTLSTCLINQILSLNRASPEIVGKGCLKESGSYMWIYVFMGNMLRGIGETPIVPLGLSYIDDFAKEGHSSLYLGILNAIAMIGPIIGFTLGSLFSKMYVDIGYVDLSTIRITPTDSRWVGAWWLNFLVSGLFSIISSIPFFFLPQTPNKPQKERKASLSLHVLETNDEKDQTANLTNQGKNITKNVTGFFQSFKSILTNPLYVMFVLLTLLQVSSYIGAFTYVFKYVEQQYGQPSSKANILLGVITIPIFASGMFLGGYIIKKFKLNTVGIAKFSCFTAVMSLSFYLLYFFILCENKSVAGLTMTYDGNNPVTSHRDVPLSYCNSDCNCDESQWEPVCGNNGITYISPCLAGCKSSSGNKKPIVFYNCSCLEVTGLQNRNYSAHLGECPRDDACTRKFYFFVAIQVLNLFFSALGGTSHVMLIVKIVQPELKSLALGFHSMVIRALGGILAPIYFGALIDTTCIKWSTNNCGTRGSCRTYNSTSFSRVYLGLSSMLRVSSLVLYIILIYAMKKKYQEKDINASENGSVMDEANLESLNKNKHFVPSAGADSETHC
The experiment in a line: Inhibition of OATP1B1-mediated E217ßG uptake in HEK293 cells. It counts as in vitro ADME.

The test system of data set [1] is CYP3A. As to conditions: 200 mg b.i.d.; based on MDZ AUC increase, weak > 1.25 to < 2-fold.
The conditions of data set [2]: phase I single-ascending and multiple-ascending dose studies; cited from earlier work.
A further data set concerns Bruton's tyrosine kinase. To be noted: phase I studies; cited from earlier work.
Another data set concerns the target T3, CYP2B6 (Homo sapiens, UniProt P20813).
T3 sequence (P20813 1-491): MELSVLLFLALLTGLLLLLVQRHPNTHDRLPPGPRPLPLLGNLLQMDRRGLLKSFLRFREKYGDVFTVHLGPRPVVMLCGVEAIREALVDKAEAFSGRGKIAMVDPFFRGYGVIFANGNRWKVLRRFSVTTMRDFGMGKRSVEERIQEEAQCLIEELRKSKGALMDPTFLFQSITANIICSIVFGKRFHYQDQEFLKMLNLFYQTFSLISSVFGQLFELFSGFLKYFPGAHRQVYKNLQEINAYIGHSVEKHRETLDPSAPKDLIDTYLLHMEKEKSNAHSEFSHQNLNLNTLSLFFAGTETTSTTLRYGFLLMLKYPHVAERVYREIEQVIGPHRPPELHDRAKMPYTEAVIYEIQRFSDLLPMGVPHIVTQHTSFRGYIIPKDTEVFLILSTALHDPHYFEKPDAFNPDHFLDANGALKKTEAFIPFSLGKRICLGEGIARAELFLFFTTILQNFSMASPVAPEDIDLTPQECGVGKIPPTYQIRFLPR
The experiment in a line: CYP inhibition in human liver microsomes. It counts as in vitro ADME. As to conditions: up to 50 μM. Summed up: as §1

Data set [3] relates to CYP3A. Description: Reversible CYP3A inhibition in human liver microsomes. It counts as in vitro ADME. To be noted: MDZ and testosterone as probe substrates. Summed up: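 Test compound was pre-incubated for 10 min at 37°C with pooled human liver microsomes containing an isoform-selective substrate. Metabolite formation was expressed as % control activity, calculated as the peak area ratio with compound divided by the peak area ratio without compound, ×100.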

Molecules are shown by their SMILES.

CYP2C19, sequence (P33261 whole entry, canonical isoform): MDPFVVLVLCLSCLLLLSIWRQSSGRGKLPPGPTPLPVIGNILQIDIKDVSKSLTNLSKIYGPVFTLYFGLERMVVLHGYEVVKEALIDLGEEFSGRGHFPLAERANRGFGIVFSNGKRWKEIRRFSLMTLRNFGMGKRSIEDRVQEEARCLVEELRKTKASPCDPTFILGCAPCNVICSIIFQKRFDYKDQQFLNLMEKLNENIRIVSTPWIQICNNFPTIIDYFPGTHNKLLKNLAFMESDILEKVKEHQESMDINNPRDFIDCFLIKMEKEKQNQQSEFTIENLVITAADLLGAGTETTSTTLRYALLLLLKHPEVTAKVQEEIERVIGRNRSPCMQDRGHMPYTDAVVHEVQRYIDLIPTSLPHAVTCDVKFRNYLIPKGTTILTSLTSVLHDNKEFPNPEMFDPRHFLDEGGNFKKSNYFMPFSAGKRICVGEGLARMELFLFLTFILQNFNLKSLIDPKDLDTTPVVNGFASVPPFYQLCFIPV

For the compound `C[C@H]1CN(C2COC2)CCN1c1ccc(Nc2cc(-c3ccnc(N4CCn5c(cc6c5CC(C)(C)C6)C4=O)c3CO)cn(C)c2=O)nc1` [fenebrutinib], the “inhibition of OAT3 uptake transporter” value against human OAT3 (at clinically relevant concentrations) is recorded as “no evidence of inhibition”. Further, on human OAT3 (up to 30 μM, the highest concentration tested, HEK293 cells), the “influence on OAT3-mediated accumulation of estrone-3-sulfate” value is listed as “did not influence”. The “reversible or time-dependent inhibition of CYP2C19” value on CYP2C19 is reported as “No reversible or time‐dependent inhibition”. Besides, on OATP1B1, it took 19.7 µM to reach half-maximal inhibition (IC50). For the same compound, on OATP1B1 (human, HEK293 cells stably expressing human OATP1B1, pH 7.4, probe E217ßG (1 μM)), the inhibition – broadly, the percentage by which the read-out fell short of the control – at 30 μM was 62.8%. In addition, in the data set on CYP3A [1], the “clinical classification as CYP3A inhibitor” value was “weak inhibitor”. Also, the “terminal half-life (t1/2)” value in data set [2] is 4−10 hours. The “plasma concentration showing target engagement” value in the data set with Bruton's tyrosine kinase is recorded as 100 nM. Further, the “reversible or time-dependent inhibition of CYP2B6” value at CYP2B6 was “No reversible or time‐dependent inhibition”. In the data set on CYP3A [3], the “reversible CYP3A inhibition” value is given as “no reversible CYP3A inhibition”.
